# Assay results as given in ChEMBL document CHEMBL4038281, “Competitive protein tyrosine phosphatase 1B (PTP1B) inhibitors, prenylated caged xanthones from Garcinia hanburyi and their inhibitory mechanism” (Bioorg Med Chem, 2017).
# Calls of active or inactive are those of the source. The rule behind the calls is not given here.
# What was measured:
# [1] = target: T1, Tyrosine-protein phosphatase non-receptor type 1 (Homo sapiens) (UniProt P18031); assay: Inhibition of recombinant human PTP1B (1 to 322 residues) expressed in Escherichia coli using pNPP as substrate incubated for 10 mins measured for 30 mins by spectrometric analysis
# T1 sequence (whole entry): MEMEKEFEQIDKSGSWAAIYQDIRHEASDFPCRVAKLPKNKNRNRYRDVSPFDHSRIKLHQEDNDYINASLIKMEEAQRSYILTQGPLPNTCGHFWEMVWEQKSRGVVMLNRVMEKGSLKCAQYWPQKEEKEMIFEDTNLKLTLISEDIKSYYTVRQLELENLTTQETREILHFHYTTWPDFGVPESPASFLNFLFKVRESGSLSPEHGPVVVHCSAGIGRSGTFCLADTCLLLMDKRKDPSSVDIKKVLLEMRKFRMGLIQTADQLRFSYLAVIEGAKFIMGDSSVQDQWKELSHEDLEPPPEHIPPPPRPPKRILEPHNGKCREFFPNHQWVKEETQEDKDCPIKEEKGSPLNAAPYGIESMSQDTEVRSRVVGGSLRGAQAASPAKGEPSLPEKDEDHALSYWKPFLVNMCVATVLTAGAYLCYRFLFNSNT
# How it was run: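 Enzyme (1 mg/mL stock) was mixed with sample in DMSO and 4 mM pNPP stock in 25 mM Tris-HCl pH 7.5, 1 mM EDTA, 2 mM b-mercaptoethanol and 1 mM DTT.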
# [2] = target: T1, Tyrosine-protein phosphatase non-receptor type 1 (Homo sapiens); assay: Competitive inhibition of recombinant human PTP1B (1 to 322 residues) expressed in Escherichia coli at 99.4 to 397.8 uM using pNPP as substrate by Line-weaver burk plot method
# How it was run: (§1)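 Kinetics with pNPP substrate in 25 mM Tris-HCl (pH 7.5), 1 mM EDTA, 2 mM b-mercaptoethanol, 1 mM DTT, 37 °C. Initial velocities were recorded at several substrate and inhibitor concentrations and read at 405 nm. Vmax and Km came from Lineweaver-Burk plots, and the Kik/Kiv ratio was calculated per Yang et al.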
# [3] = target: T1, Tyrosine-protein phosphatase non-receptor type 1 (Homo sapiens); assay: Competitive inhibition of recombinant human PTP1B (1 to 322 residues) expressed in Escherichia coli at 11.8 to 47.2 uM using pNPP as substrate by Line-weaver burk plot method; how it was run: as §1
# [4] = target: T1, Tyrosine-protein phosphatase non-receptor type 1 (Homo sapiens); assay: Competitive inhibition of recombinant human PTP1B (1 to 322 residues) expressed in Escherichia coli at 52.6 to 210.6 uM using pNPP as substrate by Line-weaver burk plot method
# How it was run: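 PTP1B activity was followed by pNPP hydrolysis at 405 nm in 25 mM Tris-HCl pH 7.5 with 1 mM EDTA, 2 mM b-mercaptoethanol and 1 mM DTT, at 37 °C, with compound added in DMSO. Initial velocities were taken across substrate and inhibitor concentrations. Km and Vmax came from Lineweaver-Burk plots, with Dixon plots also used, and the Kik/Kiv ratio was calculated after Yang et al.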
# [5] = target: T1, Tyrosine-protein phosphatase non-receptor type 1 (Homo sapiens); conditions: 457.3 to 1829.3 uM
# [6] = target: T1, Tyrosine-protein phosphatase non-receptor type 1 (Homo sapiens); conditions: 12.4 to 49.6 uM
# [7] = target: T1, Tyrosine-protein phosphatase non-receptor type 1 (Homo sapiens); conditions: 0.47 uM
# [8] = target: T1, Tyrosine-protein phosphatase non-receptor type 1 (Homo sapiens); conditions: 49.5 to 198.1 uM
# [9] = target: T1, Tyrosine-protein phosphatase non-receptor type 1 (Homo sapiens); conditions: 11.7 to 47.1 uM
smiles,measurement,setting,value
COC1=C2C(=O)c3c(O)c4c(c(CC=C(C)C)c3O[C@@]23[C@H]2C[C@@H]1C(=O)[C@]3(CC=C(C)C)OC2(C)C)O[C@](C)(CCC=C(C)C)C=C4,inhibition,[1],Dose-dependent effect
same,inhibition,[2],Active
CO[C@@H]1C2C(=O)c3c(O)c4c(c(CC=C(C)C)c3O[C@@]23[C@H]2C[C@@H]1C(=O)[C@]3(C/C=C(/C)C(=O)O)OC2(C)C)O[C@](C)(CCC=C(C)C)C=C4 (stereo not given in full),inhibition,[1],Dose-dependent effect
same,inhibition,[3],Active
CO[C@@H]1C2C(=O)c3c(O)c4c(c(CC=C(C)C)c3O[C@@]23[C@H]2C[C@@H]1C(=O)[C@]3(C/C=C(/C)C(=O)O)OC2(C)C)OC(C)(C)C=C4 (stereo not given in full),inhibition,[1],Dose-dependent effect
same,inhibition,[4],Active
CC(C)=CCc1c2c(c(O)c3c1O[C@]14C(=C[C@@H]5C[C@H]1C(C)(C)O[C@@]4(/C=C(/C)CO)C5=O)C3=O)C=CC(C)(C)O2,inhibition,[1],Dose-dependent effect
same,inhibition,[5],Active
CC(C)=CCC[C@]1(C)C=Cc2c(O)c3c(c(CC=C(C)C)c2O1)O[C@]12C(=C[C@@H]4C[C@H]1C(C)(C)O[C@@]2(C/C=C(/C)C(=O)O)C4=O)C3=O,inhibition,[1],Dose-dependent effect
same,inhibition,[6],Active
same,TDI,[7],Active
CC(C)=CCC/C(C)=C/Cc1c(O)c(CC=C(C)C)c2c(c1O)C(=O)C1=C[C@@H]3C[C@H]4C(C)(C)O[C@@](C/C=C(/C)C(=O)O)(C3=O)[C@@]14O2,inhibition,[1],Dose-dependent effect
same,inhibition,[8],Active
CO[C@@H]1C2C(=O)c3c(O)c(C/C=C(\C)CCC=C(C)C)c(O)c(CC=C(C)C)c3O[C@@]23[C@H]2C[C@@H]1C(=O)[C@]3(C/C=C(/C)C(=O)O)OC2(C)C (stereo not given in full),inhibition,[1],Dose-dependent effect
same,inhibition,[9],Active
